# High-throughput results deposited in PubChem by several laboratories.
# TRPML3 agonist: human TRPML3 channel agonists, primary screen, cell-based, HEK293 TRPML3-YFP, Fluo-8 calcium fluorescence, 3 µM; AID 1448, 2008; 220,000 tested, 0.29% active; activation, % at 3 µM; Mucolipin-3 (Homo sapiens), Q8TDD5; 100% = the carbachol control signal;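 active means activation above its plate's cutoff, the mean activation of the plate's test wells plus 3 SD, cut at about 12% in these data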;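 further: 0% = DMSO only wells and 100% = carbachol wells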
# Target sequence (Q8TDD5 whole entry, looked up): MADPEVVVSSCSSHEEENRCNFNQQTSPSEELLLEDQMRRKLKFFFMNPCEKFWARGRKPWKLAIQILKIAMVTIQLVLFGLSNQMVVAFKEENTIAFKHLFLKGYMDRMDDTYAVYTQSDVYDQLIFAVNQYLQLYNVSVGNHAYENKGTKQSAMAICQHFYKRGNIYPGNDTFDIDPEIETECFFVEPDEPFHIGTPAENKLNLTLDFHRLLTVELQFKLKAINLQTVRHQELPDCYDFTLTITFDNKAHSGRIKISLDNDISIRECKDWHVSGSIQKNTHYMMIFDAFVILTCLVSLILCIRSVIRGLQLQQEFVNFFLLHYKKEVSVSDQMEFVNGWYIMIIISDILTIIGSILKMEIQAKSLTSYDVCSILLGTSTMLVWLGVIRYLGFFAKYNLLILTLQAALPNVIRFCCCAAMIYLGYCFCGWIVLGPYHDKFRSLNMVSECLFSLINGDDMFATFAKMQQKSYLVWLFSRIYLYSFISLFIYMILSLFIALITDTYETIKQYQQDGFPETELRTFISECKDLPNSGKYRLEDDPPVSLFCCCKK
#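 system = HEK293 cells stably carrying human TRPML3-YFP | doses = one concentration, 3 µM nominal, 0.3% DMSO | timing = dye loading 1 h 37 °C then 30 min ambient, 125 s read | detection = Fluo-8 calcium dye fluorescence, ex 470-495, em 515-575 nm | benchmarks = high control carbachol 87 µM, low control DMSO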
# TRPN1 ag: zebrafish TRPN1 channel agonists, primary screen, cell-based, HEK293, calcium fluorescence | transient receptor potential cation channel N1 (TRPN1/NompC), Danio rerio | HEK293 zebrafish TRPN1-YFP, Fluo-8 calcium fluorescence; 100% = response to 87 µM carbachol | activation, % at 3 µM | 220,000 tested, 0.18% active;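 active means activation above its plate's cutoff, the mean activation of test wells on that plate plus 3 SD, cut at about 19% in these data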;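 further: 0% = DMSO alone and 100% = 87 µM carbachol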
#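 Material: zebrafish TRPN1-YFP in HEK293 cells; Doses: single test compound dose, 3 µM nominal, 0.3% DMSO; Timing: dye loading 1 h at 37 °C, then 30 min room temperature; Technique: intracellular calcium fluorescence with Fluo-8; Benchmarks: high carbachol 87 µM, low DMSO alone.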
# CRFBP-R2 agonist: agonists of CRF-BP/CRF-R2 complex, primary screen, cell-based, HEK293, calcium dye fluorescence, uHTS; CRF-binding protein / CRF receptor 2 complex (human); calcium dye fluorescence (FLIPR); percent of saturating CRF peptide response; activation, % at 13.2 µM; 350,000 tested, 0.46% active; AID 588473, 2011;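 active means activation of at least 50%, plus an integration ratio under a set limit after plate pattern correction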;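 further: plate controls were neutral control wells without compound for no effect and CRF at EC100 for full effect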
# CRFR2-BP antag: antagonists of CRF-BP/CRF-R2 complex, primary screen, cell-based, HEK293, calcium dye fluorescence, uHTS; CRF-induced calcium fluorescence; inhibition, % at 11.8 µM; 350,000 tested, 0.59% active;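 active means inhibition of the ligand-induced calcium signal above about 50% at the single tested concentration, limit read from the data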
# * marks the source's active call; other numbers are inactive results; x = not tested or not shown. A selection: hits, their analogues and other compounds. The true share with any hit is near 1.2%.
SMILES,TRPML3 agonist,TRPN1 ag,CRFBP-R2 agonist,CRFR2-BP antag
Cc1ccc(C(=O)N/C(=C\c2ccc(-c3ccc([N+](=O)[O-])cc3)o2)C(=O)NC2CCS(=O)(=O)C2)cc1 (stereo not given),1.8,2.4,95.2*,-125.8
Cc1ccc(NC(=O)c2nc3nccc(C)n3n2)cc1S(=O)(=O)N1CCCCC1,x,x,-0.8,2.7
COCCN(C(=O)CCCc1nc2ccccc2s1)c1c(N)n(CC(C)C)c(=O)[nH]c1=O,x,x,-0.5,4.2
CN1CCN(/N=C/c2nc(-c3cccc([N+](=O)[O-])c3)n3ccccc23)CC1,0.6,-0.7,94.5*,5.4
COc1cccc(CN2C(=O)C(C)N(C(=O)c3ccccc3)c3ccccc32)c1 (stereo not given),x,x,12.2,116.1*
O=C(O)CCNC(=O)OCC1c2ccccc2-c2ccccc21,x,x,-5.3,59.7*
COC(=O)CSc1nn(-c2ccc(F)cc2)c(=S)s1,-1.0,-1.5,-9.9,51.2*
CC1(c2ccc(OC(F)F)cc2)NC(=O)N(CC(=O)Nc2ccc(OC(F)F)cc2)C1=O (stereo not given),x,x,47.2,-39.0
CN1C(=S)SC(N(O)C(=O)Nc2cccc3ccccc23)C1(C)C (stereo not given),-0.7,-0.7,-0.8,9.0
Cc1ccc(NC(=O)CO/N=C(\N)c2nonc2N)cc1,0.5,1.5,-1.7,-3.8
O=C(CCn1nc(-c2ccccc2)ccc1=O)N1CCOCC1,1.1,0.9,-1.9,120.2*
COc1cc(S(=O)(=O)Nc2ccc(C)cc2)ccc1N=Cc1c(C)c(C#N)c(=O)n(C)c1O,1.1,-1.7,80.5*,-101.9
Cc1nn(-c2ccccc2)c(C)c1NC(=O)COC(=O)c1ccccc1OC(F)F,x,x,1.4,57.5*
CC(=O)c1c(C)[nH]c(C(=O)CN2C(=O)NC(C)(c3ccc4c(c3)OCO4)C2=O)c1C (stereo not given),x,x,5.3,-41.0
CCOc1ccc(S(=O)(=O)n2ccc(C)n2)c2ccccc12,4.5,-1.8,-2.0,54.6*
CC(=O)Nc1ccc(Nc2c3c4c(cccc4n(C)c2=O)C(=O)c2ccccc2-3)cc1,0.3,0.6,31.2,-17.6
COc1ccc2[nH]cc(CCNC(=S)NC3CCCC3)c2c1,0.9,1.0,-1.0,51.0*
Cc1c(NC2=C(Cl)C(=O)N(c3ccccc3Cl)C2=O)c(=O)n(-c2ccccc2)n1C,1.2,-0.1,1.5,52.8*
COc1cccc2c1C(=O)c1c(O)c3c(c(O)c1C2=O)C[C@](O)(C(C)=O)C[C@H]3O[C@@H]1C[C@@H](N)[C@@H](O)[C@@H](C)O1,x,x,64.4*,-66.0
O=C(NCCSc1ccccn1)c1ccc(Cl)cc1,-0.3,-0.5,2.1,-9.5
O=C1NC[C@H](c2ccccc2)OC(=O)[C@H](Cc2ccc(F)cc2)CC/C=C/C[C@@H]1CC(=O)N(CCO)Cc1ccccc1,x,x,1.9,-1.1
CCOc1ccc(N/C(N)=N/c2nc(C)cc(C)n2)cc1,x,x,140.9*,-69.1
Cc1ccccc1Cn1ccc(NC(=O)c2cc3ncc(Br)cn3n2)n1,1.6,7.5,-1.3,66.0*
N#C/C(=C(/O)CN1C(=O)c2ccccc2C1=O)c1nc2ccccc2[nH]1,0.5,-1.0,-1.4,3.9
NC(N)=NN=C1CCCCCCCCCCC1,1.1,1.9,-1.6,-7.4
SMILES,TRPML3 agonist,TRPN1 ag,CRFBP-R2 agonist,CRFR2-BP antag
CN1CCN(C(=O)c2cc(S(=O)(=O)Nc3ccccc3F)c(Cl)cc2Cl)CC1,2.0,1.5,0.6,-2.8
COc1ccccc1OCC(=O)NNC(=O)c1cnccn1,0.2,0.1,-3.2,55.7*
Fc1ccc(C2CC(c3ccco3)=NN2c2ccccc2)cc1 (stereo not given),0.6,-0.8,1.5,-16.6
COc1c(/C=C2\SC(=Nc3ccccc3Cl)NC2=O)cccc1[N+](=O)[O-],x,x,-5.0,11.8
CCOc1cc(C)c(C(C)C)cc1S(=O)(=O)n1cnc(C)c1,1.2,-2.5,104.0*,-49.2
Cc1ccc(Cl)cc1N1CCN(C(=O)Cc2c(C(=O)O)[nH]c3ccc(Cl)cc23)CC1,-0.7,-0.7,5.7,62.0*
CN(c1ccc(C(=O)N2CCN(Cc3ccc4c(c3)OCO4)CC2)cc1)S(=O)(=O)c1ccccc1,4.1,8.0,-2.6,68.3*
COc1ccc(CCNC(=O)Cc2ccc3c(c2)OCO3)cc1OC,0.8,0.8,1.6,-11.9
CCn1c(=O)cc(SCC(=O)Nc2ccc(OC)c(OC)c2)c2ccccc21,1.9,6.3,0.9,-31.2
COc1ccc(NC(=S)NCc2cccnc2)cc1OC,0.8,0.0,-0.3,3.6
Cn1c(=O)c(NC2CCCCC2)c2c3c(cccc31)C(=O)c1ccccc1-2,9.5,17.7,380.1,-329.9
CS(=O)(=O)c1ccc(S(=O)CC(=O)OCc2ccccc2)c([N+](=O)[O-])c1 (stereo not given),0.8,2.0,5.4,53.0*
O=[N+]([O-])c1ccc(NC(=S)NCCc2ccc(Cl)cc2)cc1,11.4,17.4,7.2,27.6
O=[N+]([O-])c1ccc(Sc2ccccc2)nc1,0.1,-0.3,-6.2,53.5*
CCOc1ccc2c(c1)S/C(=C\c1cccs1)C(=O)N2,0.2,0.6,1.9,-20.4
CCOC(=O)N1CCN(/C=C(\C#N)c2nc3ccccc3s2)CC1,1.1,4.3,3.2,-10.9
COc1ccc(N2C(=O)CC(c3ccc([N+](=O)[O-])cc3)C2=O)cc1 (stereo not given),x,x,2.2,63.4*
COc1ccc2nc(C)cc(NCc3ccc(F)cc3)c2c1,x,x,73.4*,-111.9
Cc1ccc(N2C(=O)CS/C2=C(\C(Cl)=C(Cl)Cl)[N+](=O)[O-])cc1,1.9,0.6,0.8,4.0
O=C(CS(=O)c1ccc(C(F)(F)F)cc1[N+](=O)[O-])Oc1ccccc1 (stereo not given),0.8,-1.0,-0.9,-17.5
CCN1C(=O)CC2CCCC1C2 (stereo not given),x,x,1.0,75.0*
N=c1c2c(-c3ccccc3)c(-c3ccccc3)n(Cc3ccco3)c2ncn1CCCN1CCOCC1,0.9,-1.3,-3.5,-17.9
CC1(O)CC(c2ccc(Cl)cc2)=NN1C(=O)c1ccc([N+](=O)[O-])cc1 (stereo not given),0.3,1.1,73.5*,99.5*
CC1(c2ccccc2)CC(C)(C)N2C(=O)C3(C(C#N)=C(N)Oc4cc(O)ccc43)c3cccc1c32 (stereo not given),-0.3,-0.8,-1.4,116.3*
COc1ccc(NC(=O)CN2CCCC2c2cccs2)cc1S(=O)(=O)N1CCCCC1 (stereo not given),x,x,-0.8,64.0*
COC(=O)C1=C(C)N(c2ccc(OC)cc2)C(C)=C(C(=O)OC)C1c1ccc(OC)cc1,-0.7,-2.0,-0.4,28.6
COc1ccc(C)cc1N/C(N)=N/c1nc(C)cc(C)n1,0.3,1.0,1.8,-26.4
CCCCNC(=O)Nc1nc(SCC(=O)OCC)n[nH]1,0.6,1.3,-0.1,-6.9
